Results from article PMC7108400 (Leukemia research, 2019).
“Also recorded” adds a separate entry of the source. Where two headings read alike, the source gives them in different places.

Experiments:
AML = conditions: cited from earlier work
newly diagnosed AML = conditions: cited from earlier work
[1] = tested on: first relapse or primary refractory AML; conditions: cited from earlier work
[2] = tested on: AML cell lines and primary AML cells from patients; conditions: combination with doxorubicin; cited from earlier work
BRCA1, CHK1, and RAD51 = conditions: AML cell lines; cited from earlier work
[3] = Panobinostat plasma pharmacokinetics, cycle 1 day 8, non-compartmental; assay type: in vivo, human; conditions: for CL/F / AUC / AUC(0-t) / Vd/F: geometric mean (%CV); for Cmax / AUC / AUC(0-t) / half-life / Tmax / Vd/F: human, plasma, oral; for AUC: AUC0inf; for half-life: T1/2, Median (range); for Tmax: Median (range); for Vd/F: Vz/F
How it was run: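 Adults <65 y with newly diagnosed high-risk AML received oral HDAC-inhibitor test compound thrice weekly from day 8, after idarubicin 12 mg/m²/d IV (days 1–3) and ara-C 100 mg/m²/d continuous IV (days 1–7). On cycle 1 day 8, 3 mL blood was drawn pre-dose and at 0.5–28 h. Plasma parameters were derived non-compartmentally; geometric mean (%CV) excluded zero concentrations, and Tmax is median (range).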

[4] = tested on: AML progressed on standard therapy / advanced hematologic malignancies; conditions: single agent, cited from earlier work
[5] = tested on: newly diagnosed primary or secondary high-risk AML; experiment: Anti-leukemic efficacy; assay type: in vivo, human; conditions: for ORR: 20-mg dose level
[6] = Dose-limiting toxicities and MTD/RP2D determination; assay type: in vivo
de novo AML = conditions: cited from earlier work
[7] = elderly patients (> 65 years), with idarubicin and ara-C
[8] = 20 mg, PAN 20 mg (expansion phase), N=10
[9] = PAN 20 mg (expansion phase), N=12

Compound: Nc1ncn([C@@H]2O[C@H](CO)[C@@H](O)[C@H]2O)c(=O)n1 [azacitidine]
- Grade ≥ 3 AEs (AML; azacitidine alone): 81%

Compound: Cc1[nH]c2ccccc2c1CCNCc1ccc(/C=C/C(=O)NO)cc1 [panobinostat]
- CR rate (newly diagnosed AML; [7]): 64%
- Median time to relapse (newly diagnosed AML; [7]): 17.0 months
- MTD of panobinostat (newly diagnosed AML; with 8 mg/m^2 idarubicin (day 1–3) and 100 mg/m^2 ara-C (day 1–7), elderly): 10 mg
- DLTs ([1]; first 2 cohorts, 20 mg and 30 mg thrice weekly): no DLTs occurred
- CR/CRi rate ([1]; plus ara-C and mitoxantrone): 46%
- RP2D of panobinostat ([1]; with mitoxantrone and ara-C as salvage therapy): 50 mg
- Cell death (caspase-dependent apoptosis) [2]: induces cell death
- Expression of BRCA1, CHK1, and RAD51 (BRCA1, CHK1, and RAD51): decreases the levels of key proteins BRCA1, CHK1, and RAD51; also recorded: reduce the expression of BRCA1, CHK1, and RAD51
- Grade ≥ 3 AEs (AML; panobinostat 30 mg combined with azacitidine): 97%
- CL/F ([3]; PAN 15 mg, N=10): 295 (54.7) L/h
- CL/F ([3]; PAN 20 mg (expansion phase), N=10): 193 (32.3) L/h
- CL/F ([3]; PAN 20 mg, N=11): 269 (68.2) L/h
- Tmax, Median (range) ([3]; PAN 25 mg, N=8): 2.02 [1.25–4.90] h
- CL/F ([3]; PAN 25 mg, N=8): 294 (44.3) L/h
- Cmax ([3]; 15 mg): 6.03 ng/mL
- AUC ([3]; 15 mg, PAN 15 mg, N=10): 50.8 ng·h/mL
- AUC(0-t) ([3]; 15 mg, AUC0–24, PAN 15 mg, N=10): 42.5 ng·h/mL
- half-life ([3]; 15 mg, PAN 15 mg, N=10): 8.74 h
- Tmax ([3]; 15 mg, PAN 15 mg, N=10): 3 h
- Vd/F ([3]; 15 mg, PAN 15 mg, N=10): 3920 L
- Cmax ([3]; 20 mg): 15 ng/mL
- AUC [3, 8]: 103 ng·h/mL
- AUC ([3]; 20 mg, PAN 20 mg, N=11): 74.3 ng·h/mL
- AUC(0-t) ([3]; 20 mg, AUC0–24, PAN 20 mg (expansion phase), N=10): 92.7 ng·h/mL
- AUC(0-t) ([3]; 20 mg, AUC0–24, PAN 20 mg, N=11): 62.6 ng·h/mL
- half-life [3, 8]: 7.94 h
- half-life ([3]; 20 mg, PAN 20 mg, N=11): 9.7 h
- Tmax [3, 8]: 1.98 h
- Tmax ([3]; 20 mg, PAN 20 mg, N=11): 1.05 h
- Vd/F [3, 8]: 1810 L
- Vd/F ([3]; 20 mg, PAN 20 mg, N=11): 3790 L
- Cmax ([3]; 25 mg): 11.2 ng/mL
- AUC ([3]; 25 mg, PAN 25 mg, N=8): 85 ng·h/mL
- AUC(0-t) ([3]; 25 mg, AUC0–24, PAN 25 mg, N=8): 74.6 ng·h/mL
- half-life ([3]; 25 mg, PAN 25 mg, N=8): 7.81 h
- Vd/F ([3]; 25 mg, PAN 25 mg, N=8): 3360 L
- Complete remission (CR) ([4]; of 86 patients, 60-mg dose): 2 patients
- MTD of panobinostat alone [4]: 60 mg
- Response rate ([5]; 15-mg dose group): 81.8%
- CRi ([5]; 15-mg dose group (3 patients)): 27.3%
- CR ([5]; 15-mg dose group (6 patients)): 54.5%
- ORR ([5]; escalation phase (9 patients)): 60%
- ORR ([5]; expansion phase (6 patients)): 50%
- Complete remission (CR) ([5]; All patients, N=46): 20 (43.5) n (%)
- Complete remission with incomplete blood count recovery (CRi) ([5]; All patients, N=46): 8 (17.4) n (%)
- Partial remission (PR) ([5]; All patients, N=46): 2 (4.3) n (%)
- Response rate (CR or CRi) ([5]; All patients, N=46): 28 (60.9) n (%)
- Treatment failure ([5]; All patients, N=46): 13 (28.3) n (%)
- Complete remission (CR) ([5]; PAN 15 mg, N=11): 6 (54.5) n (%)
- Complete remission with incomplete blood count recovery (CRi) ([5]; PAN 15 mg, N=11): 3 (27.3) n (%)
- Partial remission (PR) ([5]; PAN 15 mg, N=11): 0 (0.0) n (%)
- Response rate (CR or CRi) ([5]; PAN 15 mg, N=11): 9 (81.8) n (%)
- Treatment failure ([5]; PAN 15 mg, N=11): 1 (9.1) n (%)
- Complete remission (CR) [5, 9]: 5 (41.7) n (%)
- Complete remission with incomplete blood count recovery (CRi) [5, 9]: 1 (8.3) n (%)
- Partial remission (PR) [5, 9]: 1 (8.3) n (%)
- Response rate (CR or CRi) [5, 9]: 6 (50.0) n (%)
- Treatment failure [5, 9]: 3 (25.0) n (%)
- Complete remission (CR) ([5]; PAN 20 mg, N=15): 7 (46.7) n (%)
- Complete remission with incomplete blood count recovery (CRi) ([5]; PAN 20 mg, N=15): 2 (13.3) n (%)
- Partial remission (PR) ([5]; PAN 20 mg, N=15): 0 (0.0) n (%)
- Response rate (CR or CRi) ([5]; PAN 20 mg, N=15): 9 (60.0) n (%)
- Treatment failure ([5]; PAN 20 mg, N=15): 6 (40.0) n (%)
- Complete remission (CR) ([5]; PAN 25 mg, N=8): 2 (25.0) n (%)
- Complete remission with incomplete blood count recovery (CRi) ([5]; PAN 25 mg, N=8): 2 (25.0) n (%)
- Partial remission (PR) ([5]; PAN 25 mg, N=8): 1 (12.5) n (%)
- Response rate (CR or CRi) ([5]; PAN 25 mg, N=8): 4 (50.0) n (%)
- Treatment failure ([5]; PAN 25 mg, N=8): 3 (37.5) n (%)
- Re-induction rate (second induction cycle) ([5]; Ten of 46 patients): 22%
- Overall response rate (ORR) (CR or CRi) ([5]; all 46 patients): 60.9%
- CR with incomplete count recovery (CRi) ([5]; all 46 patients (8 patients)): 17.4%
- Complete remission (CR) ([5]; all 46 patients (20 patients)): 43.5%
- Event-free survival at 1-year ([5]; all patients): 78.3%
- Treatment discontinuation due to disease progression ([5]; all patients (11 patients)): 23.9%
- Median overall survival ([5]; current study): not reached
- Median duration of response ([5]; inadequate number of events at last censoring): not estimable
- Patients who experienced DLTs during induction ([6]; human, in vivo): 7 patients
- Recommended phase 2 dose (RP2D) of panobinostat ([6]; human, in vivo): 20 mg
- MTD ([6]; patients 18–65 years, staggered schedule with idarubicin and ara-C): not reached
- SAE: sepsis (1 in 25 mg and 1 in 20 mg expansion groups): 2 patients
- Discontinuation, primary reason death (All patients, n=46): 5 (10.9) n (%)
- Discontinuation, primary reason death (PAN 15 mg, n=11): 1 (9.1) n (%)
- Discontinuation, primary reason death (PAN 20 mg (dose expansion), n=12): 3 (25) n (%)
- SAE: infections (all dose groups): 5 patients
- On-treatment deaths during the induction phase (all in the 20 mg expansion dose group): 6.5%
- Deaths during the study period or within 28 days after the end of treatment (all patients): 6 deaths
- Deaths in the induction phase (all patients): 3 deaths
- Deaths overall (induction and consolidation) (all patients): 5 deaths
- Abdominal pain, Any grade (human, in vivo): 3 (6.5) n (%)
- Abdominal pain, Grade 3 or 4 (human, in vivo): 0 (0.0) n (%)
- All-grade cardiac events (human, in vivo): 6.5%
- Alopecia, Any grade (human, in vivo): 3 (6.5) n (%)
- Alopecia, Grade 3 or 4 (human, in vivo): 0 (0.0) n (%)
- Anemia, Any grade (human, in vivo): 17 (37.0) n (%)
- Anemia, Grade 3 or 4 (human, in vivo): 15 (32.6) n (%)
- Anemia, all-grade (human, in vivo): 37%
- Decreased appetite, Any grade (human, in vivo): 10 (21.7) n (%)
- Decreased appetite, Grade 3 or 4 (human, in vivo): 1 (2.2) n (%)
- Decreased appetite, all-grade (human, in vivo): 21.7%
- Diarrhea, Any grade (human, in vivo): 25 (54.3) n (%)
- Diarrhea, Grade 3 or 4 (human, in vivo): 3 (6.5) n (%)
- Discontinuation, primary reason adverse events (human, in vivo): 8 (17.4) n (%)
- Discontinued due to AEs (human, in vivo): 15.8%
- Dyspepsia, Any grade (human, in vivo): 2 (4.3) n (%)
- Dyspepsia, Grade 3 or 4 (human, in vivo): 0 (0.0) n (%)
- Fatigue, Any grade (human, in vivo): 8 (17.4) n (%)
- Fatigue, Grade 3 or 4 (human, in vivo): 1 (2.2) n (%)
- Fatigue, all-grade (human, in vivo): 17.4%
- Febrile neutropenia, Any grade (human, in vivo): 17 (37.0) n (%)
- Febrile neutropenia, Grade 3 or 4 (human, in vivo): 16 (34.8) n (%)
- Febrile neutropenia, all-grade (human, in vivo): 37%
- Grade 3 or 4 AEs suspected to be treatment-related (human, in vivo): 73.9%
- Hypokalemia, Any grade (human, in vivo): 7 (15.2) n (%)
- Hypokalemia, Grade 3 or 4 (human, in vivo): 3 (6.5) n (%)
- Left ventricular dysfunction, Any grade (human, in vivo): 3 (6.5) n (%)
- Left ventricular dysfunction, Grade 3 or 4 (human, in vivo): 2 (4.3) n (%)
- Leukopenia, Any grade (human, in vivo): 2 (4.3) n (%)
- Leukopenia, Grade 3 or 4 (human, in vivo): 2 (4.3) n (%)
- Leukopenia, all-grade (human, in vivo): 4.3%
- Nausea, Any grade (human, in vivo): 18 (39.1) n (%)
- Nausea, Grade 3 or 4 (human, in vivo): 0 (0.0) n (%)
- Neutropenia, Any grade (human, in vivo): 9 (19.6) n (%)
- Neutropenia, Grade 3 or 4 (human, in vivo): 9 (19.6) n (%)
- Neutropenia, all-grade (human, in vivo): 19.6%
- Patients with AEs (human, in vivo): 84.8%
- Pyrexia, Any grade (human, in vivo): 6 (13.0) n (%)
- Pyrexia, Grade 3 or 4 (human, in vivo): 0 (0.0) n (%)
- SAE: cardiac disorders (human, in vivo): 5 patients
- SAE: grade ≥ 3 febrile neutropenia (human, in vivo): 10 patients
- Stomatitis, Any grade (human, in vivo): 9 (19.6) n (%)
- Stomatitis, Grade 3 or 4 (human, in vivo): 0 (0.0) n (%)
- Stomatitis, all-grade (human, in vivo): 19.6%
- Thrombocytopenia, Any grade (human, in vivo): 21 (45.7) n (%)
- Thrombocytopenia, Grade 3 or 4 (human, in vivo): 21 (45.7) n (%)
- Thrombocytopenia, all-grade (human, in vivo): 45.7%
- Treatment discontinuation due to AEs (human, in vivo): 17.4%
- Vomiting, Any grade (human, in vivo): 10 (21.7) n (%)
- Vomiting, Grade 3 or 4 (human, in vivo): 0 (0.0) n (%)
- Vomiting, all-grade (human, in vivo): 21.7%

Compound: O=C(CCCCCCC(=O)Nc1ccccc1)NO [vorinostat]
- Median overall survival (de novo AML; median follow-up of 82 weeks): 82 weeks
- All-grade cardiac events (de novo AML; with idarubicin and ara-C): 15%
- Diarrhea (de novo AML; with idarubicin and ara-C): 72%
- Nausea (de novo AML; with idarubicin and ara-C): 65%
